Consider 15 molecules from ChEMBL document CHEMBL2321775, “Synthesis and biological characterization of new aminophosphonates for mitochondrial pH determination by (31)P NMR spectroscopy” (J Med Chem, 2013).

Data set [1] deals with Liver. In words: Toxicity against Sprague-Dawley rat liver assessed as respiratory control ratio incubated for 1 hr followed by compound washout measured after 10 mins. It counts as tissue-based. The method in brief:
(§1)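 Livers perfused at 37 °C with 0.1 mM compound for 1 h, then 10 min cold KH washout. Mitochondria isolated in ice-cold 0.3 M sucrose by differential centrifugation for membrane potential measurement. RCR was taken as respiration with 0.5 mM ADP divided by respiration after ADP phosphorylation ended, in KH2PO4/EDTA/MOPS/MgCl2 with glutamate 20 mM and malate 1 mM, pH 7.2, 37 °C. Mean ± SD.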

The subject of data set [2] is Liver. The data set can be described thus: Toxicity against Sprague-Dawley rat liver assessed as mitochondrial membrane potential incubated for 1 hr followed by compound washout measured after 10 mins. It counts as tissue-based. In short, it runs like this: as §1
Data set [3] relates to Liver. In words: Toxicity against Sprague-Dawley rat liver assessed as ATP content incubated for 1 hr followed by compound washout measured after 10 mins. The class given is tissue-based. In short, it runs like this:
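Rat livers perfused at 37 °C with KH buffer containing 0.1 mM compound for 1 h, then washed out for 10 min with cold KH. Organ freeze-clamped in liquid nitrogen and ATP measured enzymatically in perchloric extracts, given as μmol/g. Mean ± SD of 3−9 experiments.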

Data set [4] is described as follows: Drug uptake in Sprague-Dawley rat liver mitochondria incubated for 1 hr followed by compound washout measured after 10 mins. The class given is ADME. The method in brief:
(§2)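 Sprague−Dawley male rat livers (120−150 g) perfused via the portal vein, non-recirculating, at 37 °C with KH bicarbonate buffer (95% O2/5% CO2, pH 7.35) at 3 mL/min/g. After 30 min equilibration, 0.1 mM compound was given for 1 h, followed by a 10 min ice-cold KH washout. Liver homogenised in 0.25 M sucrose/10 mM HEPES pH 7.5; cytosol and mitochondria separated by differential centrifugation and levels reported as μmol/g. 3−9 experiments, mean ± SD.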

Data set [5] in a line: Drug uptake in Sprague-Dawley rat liver cytosol incubated for 1 hr followed by compound washout measured after 10 mins. It counts as ADME, tissue-based. The method in brief:
as §2

Data set [6] in a line: (§3) Cytotoxicity against mouse 3T3 cells assessed as cell viability after 3 hrs by spectrophotometric analysis. The class given is cell-based, NIH3T3. The note with it: 3T3 cells (NIH3T3), read-out: LD50. The method in brief: (§4)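 Confluent 3T3 fibroblasts (DMEM, 10% FCS, 37 °C, 5% CO2) were switched to phenol red-free DMEM with 1% glucose and exposed 3 h to compound at 0.01−5 mM final (0.1% DMSO). Cells were then given neutral red (50 μg/mL, 2% FCS MEM) for 2 h and read at 540 nm. LD50 and LD10 were taken from dose−response curves over 3−6 experiments.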

For data set [7], the system named is NIH3T3. The description is as §3. It counts as cell-based. As to conditions: nih3t3, 3 h; call rule not given here. In short, it runs like this:
as §4

The test system of data set [8] is NIH3T3. The data set can be described thus: Cytotoxicity against mouse 3T3 cells assessed as LDH release per mg of protein at LD10 concentration after 1 hr by spectrophotometric analysis. As to conditions: nih3t3, 1 h. It counts as cell-based. In short, it runs like this: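 LDH released into the supernatant was measured after 1 h with a kit and expressed per mg protein. Total LDH was obtained from a Triton X-100 (1%) lysis control. Means of 3−6 independent experiments.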
For orientation: Release of lactate dehydrogenase indicates damage to the cell membrane.

Data set [9] can be described thus: Toxicity against Chlamydomonas reinhardtii D66 assessed as loss of respiratory activity after 1 hr. As to conditions: Chlamydomonas reinhardtii D66 cells, read-out: LD50. The method in brief:
(§5)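 Cell wall-less C. reinhardtii D66 grown in Tris acetate phosphate medium to 1−5 × 10^6 cells/mL at 25 °C. Exposed 1 h at 25 °C to 0.01−1 mM compound (DMSO ≤0.1%), under saturating light for photosynthesis or in the dark for respiration. NaHCO3 added (1 mM), then O2 measured by Clark electrode against DMSO control. LD50 is the concentration giving 50% activity loss.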

Data set [10] is described as follows: Toxicity against Chlamydomonas reinhardtii D66 assessed as loss of photosynthetic activity after 1 hr. As to conditions: Chlamydomonas reinhardtii D66 cells, read-out: LD50. In short, it runs like this: as §5
Data set [11] is described as follows: Dissociation constant, pKa of the compound in Krebs-Henseleit buffer. The class given is physicochemical. In short, it runs like this:
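31P NMR titration at 25 °C in Krebs−Henseleit buffer, with shifts referenced to external phosphoric acid and a D2O capillary as lock. Diethoxyphosphoryl shift plotted against pH (range 1.5−12) and fitted to the Henderson−Hasselbalch equation by nonlinear regression. Three independent titrations per compound, mean ± SEM.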

The test system of data set [12] is Liver. The data set can be described thus: Metabolic stability in Sprague-Dawley rat liver incubated for 1 hr followed by compound washout measured after 10 mins by 31P-NMR analysis. It counts as ADME, tissue-based.
Data set [13] can be described thus: Drug uptake in Sprague-Dawley rat liver cytosol incubated for 1 hr followed by compound washout measured after 10 mins by 31P-NMR analysis. The class given is ADME, tissue-based. In short, it runs like this:
as §2

Data set [14] can be described thus: Drug uptake in Sprague-Dawley rat liver mitochondria incubated for 1 hr followed by compound washout measured after 10 mins by 31P-NMR analysis. The class given is ADME. The method in brief:
as §2

In the case of `CC(C)(C)/[N+]([O-])=C/c1ccccc1`, the Ratio in the data set on Liver [1] is on record as 5.5. For the same molecule, the Activity is 178.9 mV in the data set on Liver [2], 2.11 µmol/g in the data set on Liver [3] and 14.2 IU in the data set with NIH3T3 [8]. Further, the Drug uptake in [4] is under 0.05 µmol/g; in data set [5] it was 0.88 µmol/g. The CC50 at 3 h in [6] came to 7200 µM. Besides, in the data set with NIH3T3 [7], the LD10 is listed as 4.1 mM. The LC50 at 1 h in data set [9] and in data set [10] was over 500 µM throughout.

Broadly, the pKa is the pH at which an ionisable group is half protonated. Read a low pKa as a stronger acid or weaker base. In the case of `CCCNC(C)(C)P(=O)(OCC)OCC`, the Ratio with Liver [1] came out at 5.9. The Activity with Liver [2] was 181.3 mV; in the data set on Liver [3], 2.33 µmol/g; with NIH3T3 [8] it was 11.9 IU. In addition, the Drug uptake in [4] was under 0.05 µmol/g; in data set [5], 0.56 µmol/g. Further, in the data set on NIH3T3 [7], the LD10 is given as 76 mM. The molecule also registered a pKa in data set [11] of 6.99.

In the case of `CCOP(=O)(OCC)C1(C)CCCN1` (stereo not drawn), in the data set on NIH3T3 [7], the LD10 was 78 mM. In addition, the Activity with NIH3T3 [8] was 13.1 IU. Besides, the LC50 at 1 h in data set [9] and in data set [10] was over 1000 µM each time. In [11], this molecule came in with a pKa of 7.01.

Turning to `CC(C)(C)/[N+]([O-])=C/c1ccc(OCCCC[P+](c2ccccc2)(c2ccccc2)c2ccccc2)cc1.[Br-]`, the Stability result with Liver [12] is on record as “Stable”. For the same molecule, the Drug uptake result in [13] was “Not Active”; in [14], “Active”; in data set [4], 1.95 µmol/g; in data set [5], 0.12 µmol/g. In addition, the Ratio in the data set with Liver [1] came to 4.7. The figures for the Activity in the data set on Liver [2], in the data set on Liver [3] and in the data set with NIH3T3 [8] were 170.7 mV, 1.95 µmol/g and 49.7 IU, respectively. The CC50 at 3 h in [6] worked out at 200 µM. Further, the LD10 in the data set on NIH3T3 [7] turned out to be 0.05 mM. Further, the values for the LC50 at 1 h in [9] and in data set [10] were 50 µM and 100 µM, respectively.

Turning to `CCOP(=O)(OCC)C(C)(C)NCCCC[P+](c1ccccc1)(c1ccccc1)c1ccccc1.[Br-]`, the CC50 at 3 h in data set [6] turned out to be 700 µM. Further, the LD10 in the data set with NIH3T3 [7] stood at 0.4 mM. Also, the Activity in the data set with NIH3T3 [8] is 10.2 IU. The results for the LC50 at 1 h in data set [9] and in [10] were 400 µM and 500 µM, respectively. Moreover, in [11], the pKa amounted to 5.9.

Turning to `CCOP(=O)(OCC)C(C)(C)NCCCCCC[P+](c1ccccc1)(c1ccccc1)c1ccccc1.[Br-]`, the Ratio in the data set on Liver [1] worked out at 5.7. Also, the Activity amounted to 174.2 mV in the data set with Liver [2], 2.29 µmol/g with Liver [3] and 14.9 IU with NIH3T3 [8]. The figures for the Drug uptake in data set [4] and in [5] were 1.55 µmol/g and 0.93 µmol/g, respectively. The CC50 at 3 h in data set [6] is 600 µM. In the data set on NIH3T3 [7], the LD10 came out at 0.2 mM. Further, the LC50 at 1 h in [9] turned out to be 100 µM; in data set [10], 250 µM. This molecule also showed a pKa in [11] of 6.53.

Turning to `CCOP(=O)(OCC)C(C)(C)NCCCCCCCC[P+](c1ccccc1)(c1ccccc1)c1ccccc1.[Br-]`, the Stability entry in the data set on Liver [12] is “Stable”. The Drug uptake result in data set [13] was “Active”; in [14], “Active”; in data set [4], 1.32 µmol/g; in [5], 0.64 µmol/g. For the same molecule, the Ratio with Liver [1] was found to be 5.2. The Activity worked out at 171.9 mV in the data set on Liver [2], 2.08 µmol/g in the data set with Liver [3] and 17.7 IU in the data set on NIH3T3 [8]. The CC50 at 3 h in data set [6] was determined as 300 µM. Moreover, the LD10 with NIH3T3 [7] amounted to 0.15 mM. The LC50 at 1 h is 75 µM in data set [9] and 100 µM in data set [10]. Moreover, the pKa in data set [11] was found to be 6.94.

As to `CCOP(=O)(OCC)C(C)(C)NCCCCCCCCCCCC[P+](c1ccccc1)(c1ccccc1)c1ccccc1.[Br-]`, the CC50 at 3 h in data set [6] worked out at 100 µM. In addition, the LD10 with NIH3T3 [7] amounted to 0.05 mM. Also, the Activity in the data set on NIH3T3 [8] is recorded as 44.7 IU. In addition, the LC50 at 1 h in data set [9] and in data set [10] was under 25 µM in each case. The same molecule registered a pKa in data set [11] of 6.85.

`CCOP(=O)(OCC)C(C)(CCC[P+](c1ccccc1)(c1ccccc1)c1ccccc1)NCC(C)C.[Br-]` (racemic): the CC50 at 3 h in data set [6] stood at 700 µM. Further, the LD10 with NIH3T3 [7] is listed as 0.5 mM. In addition, in the data set with NIH3T3 [8], the Activity is 12.9 IU. Besides, the LC50 at 1 h in [9] and in data set [10] was 300 µM throughout. In [11], the pKa was found to be 5.39.

On to `CCOP(=O)(OCC)C(NCCCC[P+](c1ccccc1)(c1ccccc1)c1ccccc1)C(C)C.[Br-]` (racemic), for which the CC50 at 3 h in data set [6] was 600 µM. Moreover, in the data set on NIH3T3 [7], the LD10 stood at 0.3 mM. The Activity in the data set with NIH3T3 [8] is 10.7 IU. In addition, the LC50 at 1 h in [9] was found to be 150 µM; in [10] it was 250 µM. Besides, the pKa in [11] was 5.47.

With `CCOP(=O)(OCC)C(NCCCCCC[P+](c1ccccc1)(c1ccccc1)c1ccccc1)C(C)C.[Br-]` (racemic), in data set [6], the CC50 at 3 h worked out at 500 µM. Also, in the data set with NIH3T3 [7], the LD10 is reported as 0.2 mM. Besides, the Activity in the data set on NIH3T3 [8] stood at 15.9 IU. Also, the LC50 at 1 h in data set [9] and in data set [10] was 130 µM throughout. The molecule further returned a pKa in data set [11] of 5.99.

As for `CCOP(=O)(OCC)C(NCCCCCCCC[P+](c1ccccc1)(c1ccccc1)c1ccccc1)C(C)C.[Br-]` (racemic), in data set [6], the CC50 at 3 h was determined as 300 µM. Further, the LD10 in the data set on NIH3T3 [7] is 0.05 mM. Moreover, in the data set with NIH3T3 [8], the Activity is given as 49.4 IU. Also, the LC50 at 1 h in data set [9] and in data set [10] was 25 µM throughout. For the same molecule, the pKa in data set [11] is 6.23.

For `CCOP(=O)(OCC)C(NCCCCCCCCCCCC[P+](c1ccccc1)(c1ccccc1)c1ccccc1)C(C)C.[Br-]` (racemic), the CC50 at 3 h in data set [6] came to 20 µM. Also, the LD10 with NIH3T3 [7] came to 0.01 mM. In the data set on NIH3T3 [8], the Activity was found to be 52.7 IU. In addition, the LC50 at 1 h in [9] and in data set [10] was under 10 µM in each case. The molecule also returned a pKa in data set [11] of 6.38.

Turning to `CCOP(=O)(OCC)C(NCCCCCC[P+](c1ccccc1)(c1ccccc1)c1ccccc1)C(C)(C)C.[Br-]` (racemic), the CC50 at 3 h in data set [6] came out at 300 µM. Also, the LD10 with NIH3T3 [7] worked out at 0.2 mM. In addition, the Activity in the data set with NIH3T3 [8] worked out at 16.7 IU. The molecule also displayed a pKa in data set [11] of 5.63.

With `CCOP(=O)(OCC)C(C)(N)CCC[P+](c1ccccc1)(c1ccccc1)c1ccccc1` (racemic), in data set [11], the pKa is 5.13.
